The text below walks through data of ChEMBL document CHEMBL1250472, “"Clicked" bivalent ligands containing curcumin and cholesterol as multifunctional abeta oligomerization inhibitors: design, synthesis, and biological characterization” (J Med Chem, 2010).

The structures appear in SMILES notation. Activity calls are given as the source filed them. The calls are words filed in the database; no cut-off is given here.

Data set [1] is described as follows: Cytotoxicity against human MC65 cells after 72 hrs. The note with it: mc65, 72 h.
In data set [2] the target is Amyloid-beta precursor protein (Homo sapiens) (UniProt P05067). The data set can be described thus: Inhibition of APP expressed in human MC65 cells assessed as inhibition of amyloid beta oligomer formation at 10 uM by Western blotting after removal of tetracycline. A general note: A western blot detects proteins with antibodies after separation by electrophoresis.
Data set [3] is described as follows: Cytotoxicity against mouse NK cells after 24 hrs.
Data set [4] deals with MC65. The data set can be described thus: Binding affinity to cell membrane/lipid raft of human MC65 cells after 24 hrs by immunocytometry. Format: cell-based. The method in brief:
(§1)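 MC65 cells exposed to compound (10 μM) for 24 h, fixed in 4% paraformaldehyde, permeabilized with 0.1% Triton X-100, DAPI-stained. Compound's own fluorescence located by confocal microscopy (excitation 355 and 494 nm). 1.0 μm optical sections through the cell depth, projected into a composite image.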

The target of data set [5] is Amyloid-beta precursor protein (Homo sapiens) (UniProt P05067). The data set can be described thus: Inhibition of APP expressed in human MC65 cells assessed as inhibition of amyloid beta 42 oligomerization by transmission electron microscopy. Format: cell-based.
The test system of data set [6] is MC65. The data set can be described thus: Antioxidant activity in human MC65 cells assessed as decrease in oxidative stress by DCFH-DA assay. Format: functional, cell-based. The method in brief: (§2)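 MC65 cells, 4 × 10^4/well, grown 24 h, then exposed to compounds in Opti-MEM with or without TC for 24 h (blanks with compound only). DCFH-DA loaded at 25 μM final for 30 min at 37 °C, medium replaced, fluorescence read at 485/530 nm. Expressed as % of parallel -TC cultures, n = 5.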

Data set [7] relates to SH-SY5Y. The data set can be described thus: Cytoprotective activity against amyloid-beta oligomer-induced cytotoxicity in human SH-SY5Y cells after 48 hrs.
Data set [8] can be described thus: Apparent permeability from basolateral to apical side of human Caco-2 cells. Format: ADME, cell-based. In short, it runs like this: (§3)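 Caco-2 cells, passages 30-50, grown 21 days on transwell inserts to confluence; TEER >400 ohm·cm² and lucifer yellow permeability <1 × 10^-6 cm/s. Compound at 10 μM added apical or basolateral in HBSS, 37 °C with shaking. Sampling at 30, 60, 120 min, HPLC with fluorescence detection. Permeability calculated by Fick's law; efflux ratio is B-A/A-B.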
(In general: Caco-2 cells form a polarised layer with tight junctions and transporters.)

The nature of data set [9]: Apparent permeability from apical to basolateral side of human Caco-2 cells. Format: ADME, cell-based. In short, it runs like this:
as §3

Data set [10] has as its system MC65. The data set can be described thus: Cytoprotective activity against amyloid-beta oligomer-induced cytotoxicity in human MC65 cells after 72 hrs.
Data set [11] has as its system MC65. The data set can be described thus: Binding affinity to amyloid beta expressed in human MC65 cells after 24 hrs by immunocytometry. Format: cell-based. In short, it runs like this: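 MC65 cells, 1 × 10^4/well, given compounds (10 μM) right after TC removal, 24 h. Surface stained with Alexa 488-CTX-B on ice, then fixed in 4% paraformaldehyde and permeabilized with Triton X-100. Stained with A11 oligomer antibody plus Alexa 568 secondary, DAPI counterstain. Confocal imaging; red puncta per cell averaged over five areas.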

Another data set concerns Spleen. The data set can be described thus: Toxicity against mouse spleen after 24 hrs. Format: tissue-based. The note with it: in vitro.
Data set [12] addresses Amyloid-beta precursor protein (Homo sapiens) (UniProt P05067). The data set can be described thus: Inhibition of APP expressed in human MC65 cells assessed as inhibition of amyloid beta oligomer formation at 10 uM by Western blotting. Format: cell-based. In short, it runs like this:
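MC65 cells, 1 × 10^6/well, exposed to compounds (10 μM) in Opti-MEM with or without TC for 24 h. Lysates (10 μg protein) run on 10-20% tris-tricine SDS-PAGE and blotted with 6E10 (1:2000), HRP secondary, chemiluminescence. Three independent experiments.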

Data set [13] deals with MC65. The data set can be described thus: Antioxidant activity in human MC65 cells assessed as decrease in lipid peroxidation by DCFH-DA assay. Format: functional, cell-based. Particulars: in the assay text read “intracellular oxidative stress” for “lipid peroxidation”. The method in brief:
as §2

Data set [14] relates to SH-SY5Y. The data set can be described thus: Cytotoxicity against human SH-SY5Y cells after 48 hrs.
Data set [15] concerns SH-SY5Y. The data set can be described thus: Cytoprotective activity against amyloid-beta oligomer-induced cytotoxicity in human SH-SY5Y cells at 16 uM after 48 hrs.
Data set [16] has as its system SH-SY5Y. The data set can be described thus: Cytoprotective activity against amyloid-beta oligomer-induced cytotoxicity in human SH-SY5Y cells at 2 to 8 uM after 48 hrs.
Data set [17] can be described thus: Cellular uptake in human MC65 cells after 24 hrs by immunocytometry. Format: ADME, cell-based. The note with it: mc65, 24 h. In short, it runs like this: as §1

Chain of Amyloid-beta precursor protein (Homo sapiens) (P05067 whole entry): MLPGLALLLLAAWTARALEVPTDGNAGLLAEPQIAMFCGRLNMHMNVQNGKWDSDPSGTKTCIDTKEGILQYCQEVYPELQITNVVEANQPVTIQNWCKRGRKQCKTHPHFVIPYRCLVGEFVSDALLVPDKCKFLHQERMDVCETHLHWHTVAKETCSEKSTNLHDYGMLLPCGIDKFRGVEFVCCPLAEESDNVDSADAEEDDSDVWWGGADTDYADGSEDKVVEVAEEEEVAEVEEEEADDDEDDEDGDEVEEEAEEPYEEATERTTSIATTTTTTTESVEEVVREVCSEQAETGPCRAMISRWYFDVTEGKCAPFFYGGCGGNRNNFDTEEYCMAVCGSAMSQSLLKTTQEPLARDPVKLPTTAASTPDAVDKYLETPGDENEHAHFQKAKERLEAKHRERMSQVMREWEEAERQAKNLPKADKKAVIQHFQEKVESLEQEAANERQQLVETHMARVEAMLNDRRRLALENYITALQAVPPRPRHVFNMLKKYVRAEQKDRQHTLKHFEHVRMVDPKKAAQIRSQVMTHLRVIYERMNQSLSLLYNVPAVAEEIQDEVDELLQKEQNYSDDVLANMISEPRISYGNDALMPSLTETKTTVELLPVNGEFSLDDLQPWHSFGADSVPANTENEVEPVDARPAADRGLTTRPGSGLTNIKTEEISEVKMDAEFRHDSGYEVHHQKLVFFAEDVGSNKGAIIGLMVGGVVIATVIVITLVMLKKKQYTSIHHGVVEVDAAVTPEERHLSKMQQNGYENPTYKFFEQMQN

`COc1cc(/C=C/C(=O)/C(Cc2cn(CCCCCCNC(=O)CCNC(=O)CO[C@H]3CC[C@@]4(C)C(=CC[C@H]5[C@@H]6CC[C@H]([C@H](C)CCCC(C)C)[C@@]6(C)CC[C@@H]54)C3)nn2)=C(O)/C=C/c2ccc(O)c(OC)c2)ccc1O`: in data set [1], the Activity result was “Non-toxic”. In data set [2], the inhibition result was “Active”.

For the compound `COc1cc(/C=C/C(=O)/C=C(O)/C=C/c2ccc(OCc3cn(CCCCNC(=O)CCNC(=O)CCNC(=O)CO[C@H]4CC[C@@]5(C)C(=CC[C@H]6[C@@H]7CC[C@H]([C@H](C)CCCC(C)C)[C@@]7(C)CC[C@@H]65)C4)nn3)c(OC)c2)ccc1O`, the inhibition result in data set [2] was “Active”.

As for `COc1cc(/C=C/C(=O)/C(Cc2cn(CCCCCCNC(=O)CCNC(=O)CCNC(=O)CO[C@H]3CC[C@@]4(C)C(=CC[C@H]5[C@@H]6CC[C@H]([C@H](C)CCCC(C)C)[C@@]6(C)CC[C@@H]54)C3)nn2)=C(O)/C=C/c2ccc(O)c(OC)c2)ccc1O`, the Activity result in [3] was “Non-toxic”; in the data set with MC65 [10] it was “Dose-dependent effect”; with Spleen it was “Toxic”. Further, the result in the data set with MC65 [4], with MC65 [6] and with SH-SY5Y [7] was Active. For the same compound, the inhibition result in [5], in [2] and in data set [12] was “Active” each time. In data set [8], the Papp B→A – broadly, the apparent permeability from the basolateral to the apical side of a cell layer – amounted to 4.7 ×10⁻⁶ cm/s. The Papp A→B (commonly the apparent permeability from the apical to the basolateral side of a cell layer) in [9] amounted to 7.1 ×10⁻⁶ cm/s. Besides, in the data set with MC65 [11], the outcome was inactive.

Consider `COc1cc(/C=C/C(=O)/C(Cc2cn(CCCCNC(=O)CCNC(=O)CO[C@H]3CC[C@@]4(C)C(=CC[C@H]5[C@@H]6CC[C@H]([C@H](C)CCCC(C)C)[C@@]6(C)CC[C@@H]54)C3)nn2)=C(O)/C=C/c2ccc(O)c(OC)c2)ccc1O`, for which the inhibition entry in [2] is “Active”.

For `COc1cc(/C=C/C(=O)/C(Cc2cn(CCCCNC(=O)CO[C@H]3CC[C@@]4(C)C(=CC[C@H]5[C@@H]6CC[C@H]([C@H](C)CCCC(C)C)[C@@]6(C)CC[C@@H]54)C3)nn2)=C(O)/C=C/c2ccc(O)c(OC)c2)ccc1O`, the inhibition entry in [2] was “inactive”.

As to `COc1cc(/C=C/C(=O)/C=C(O)/C=C/c2ccc(OCc3cn(CCCCNC(=O)CCNC(=O)CO[C@H]4CC[C@@]5(C)C(=CC[C@H]6[C@@H]7CC[C@H]([C@H](C)CCCC(C)C)[C@@]7(C)CC[C@@H]65)C4)nn3)c(OC)c2)ccc1O`, in [2], the inhibition result is “Active”.

For `COc1cc(/C=C/C(=O)/C=C(O)/C=C/c2ccc(OCc3cn(CCCCCCNC(=O)CO[C@H]4CC[C@@]5(C)C(=CC[C@H]6[C@@H]7CC[C@H]([C@H](C)CCCC(C)C)[C@@]7(C)CC[C@@H]65)C4)nn3)c(OC)c2)ccc1O`, in [2], the inhibition entry is “inactive”.

In the case of `COc1cc(/C=C/C(=O)/C=C(O)/C=C/c2ccc(OCc3cn(CCCCCCNC(=O)CCNC(=O)CO[C@H]4CC[C@@]5(C)C(=CC[C@H]6[C@@H]7CC[C@H]([C@H](C)CCCC(C)C)[C@@]7(C)CC[C@@H]65)C4)nn3)c(OC)c2)ccc1O`, in data set [2], the inhibition entry is “Active”.

With `CCCCNC(=O)CCC(=O)NCCCCCCn1cc(COc2ccc(/C=C/C(O)=C/C(=O)/C=C/c3ccc(O)c(OC)c3)cc2OC)nn1`, in [2], the inhibition entry was “inactive”.

`COc1cc(/C=C/C(=O)/C=C(O)/C=C/c2ccc(OCc3cn(CCCCCCNC(=O)CCNC(=O)CCNC(=O)CO[C@H]4CC[C@@]5(C)C(=CC[C@H]6[C@@H]7CC[C@H]([C@H](C)CCCC(C)C)[C@@]7(C)CC[C@@H]65)C4)nn3)c(OC)c2)ccc1O`: in data set [1], the Activity entry is on record as “Non-toxic”.

Consider `COc1cc(/C=C/C(=O)/C=C(O)/C=C/c2ccc(OCc3cn(CCCCNC(=O)CO[C@H]4CC[C@@]5(C)C(=CC[C@H]6[C@@H]7CC[C@H]([C@H](C)CCCC(C)C)[C@@]7(C)CC[C@@H]65)C4)nn3)c(OC)c2)ccc1O`, for which, in data set [2], the inhibition result is “inactive”.

On to `COc1cc(/C=C/C(=O)/C(Cc2cn(CCCCNC(=O)CCNC(=O)CCNC(=O)CO[C@H]3CC[C@@]4(C)C(=CC[C@H]5[C@@H]6CC[C@H]([C@H](C)CCCC(C)C)[C@@]6(C)CC[C@@H]54)C3)nn2)=C(O)/C=C/c2ccc(O)c(OC)c2)ccc1O`, for which the inhibition result in data set [2] was “Active”.

For `COc1cc(/C=C/C(=O)/C(Cc2cn(CCCCCCNC(=O)CO[C@H]3CC[C@@]4(C)C(=CC[C@H]5[C@@H]6CC[C@H]([C@H](C)CCCC(C)C)[C@@]6(C)CC[C@@H]54)C3)nn2)=C(O)/C=C/c2ccc(O)c(OC)c2)ccc1O`, in [2], the inhibition entry is “inactive”.

In the case of `COc1cc(/C=C/C(=O)CC(=O)/C=C/c2ccc(O)c(OC)c2)ccc1O` [CURCUMIN], the result with MC65 [13], in the data set on MC65 [6], in the data set on MC65 [10] and in the data set with SH-SY5Y [16] was Active. The inhibition result in data set [5] is “Active”. The Activity entry in the data set on SH-SY5Y [14] is listed as “Toxic”. Also, the inhibition entry in data set [2] was “inactive”. For the same compound, in the data set with SH-SY5Y [15], the result was inactive. The Drug uptake result in data set [17] was “Active”.

Turning to `CCCCNC(=O)CCC(=O)NCCCCCCn1cc(C/C(C(=O)/C=C/c2ccc(O)c(OC)c2)=C(O)\C=C\c2ccc(O)c(OC)c2)nn1`, the inhibition entry in data set [2] was “inactive”.
